Consider six compounds from ChEMBL document CHEMBL1649291, “ADS-J1 inhibits human immunodeficiency virus type 1 entry by interacting with the gp41 pocket region and blocking fusion-active gp41 core formation” (Antimicrob Agents Chemother, 2009).

Activity calls are given as the source filed them. The rule behind the calls is not given here. Peptide text beside a SMILES is read from it.

What is called inhibition is the relative decrease from the control value, in per cent. The IC50 is the concentration needed to halve the response being measured.

Assay [1] relates to MT2. Put plainly: Inhibition of to HIV1 3B gp120 binding to CD4-positive human MT2 cells at 10 ug/ml by ELISA. The class given is cell-based. Particulars: Human immunodeficiency virus 1.
Assay [2] has as its system Human immunodeficiency virus 1. Put plainly: Antiviral activity against HIV1 3B infected in human MT2 cells assessed as inhibition of viral p24 antigen production at 5 uM after 8 hrs by ELISA.
Assay [3] deals with Human immunodeficiency virus 1. Put plainly: Inhibition of HIV1 3B gp41 fusion-active core formation after 30 mins by N-PAGE. The essentials: (§1)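 Native PAGE: N36 incubated with compound or PBS (or, for the preformed case, N36 with C34) at 37°C 30 min before adding the third component; final peptides 40 µM, compounds 100 µM; further 30 min 37°C. Mixed 1:1 with native sample buffer, run on 18% Tris-glycine gels at 125 V, room temperature, 2 h; Coomassie staining.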

The subject of assay [4] is MT2. Put plainly: Inhibition of HIV1 3B gp41-mediated cell-cell fusion between viral envelope expressing virus-infected human H9 cells to human MT2 cells at 10 uM treated before addition of human MT2 cells measured after drug washout by fluorescence assay. The class given is cell-based. Conditions: Human immunodeficiency virus 1. An outline of the steps: (§2)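 Dye-transfer fusion: calcein-AM-labeled H9/HIV-1 IIIB cells cocultured with MT-2 cells (1:5) at 37°C for 2 h; compound at 10 µM either present throughout, or preincubated with H9/HIV-1 IIIB or with MT-2 cells 37°C 30 min then removed by two washes before adding partner cells. Fused and unfused labeled cells counted by fluorescence microscopy; triplicates, mean ± SD.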

Assay [5] has as its system Human immunodeficiency virus 1. Put plainly: Antiviral activity against HIV1 3B infected in human MT2 cells assessed as inhibition of viral p24 antigen production at 5 uM after 1 hr by ELISA.
For assay [6], the system named is MT2. Put plainly: Inhibition of HIV1 3B gp41-mediated cell-cell fusion between viral envelope expressing virus-infected human H9 cells to human MT2 cells at 10 uM measured after drug washout by fluorescence assay. The class given is cell-based. Particulars: Human immunodeficiency virus 1. An outline of the steps:
as §2

Assay [7] deals with MT2. Put plainly: Inhibition of HIV1 3B gp41-mediated cell-cell fusion between viral envelope expressing human virus-infected H9 cells to human MT2 cells at 10 uM by fluorescence assay. The class given is cell-based. Particulars: Human immunodeficiency virus 1. An outline of the steps: as §2
In assay [8] the test system is Human immunodeficiency virus 1. Put plainly: Binding affinity to HIV1 3B gp41 assessed as alteration of structural configuration of N36-C34 complex at 10 to 40 uM after 30 mins by spectroscopy. The essentials:
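CD spectroscopy in PBS pH 7.2: N36 preincubated with compound or PBS 37°C 30 min, then C34 added and incubated a further 30 min at 37°C; final peptides 10 µM each, compound 40 µM. Spectra at room temperature, 0.1-cm path, blank-subtracted; α-helix content from mean residue ellipticity at 222 nm relative to −33,000 deg cm2 dmol−1.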

Assay [9] has as its system Human immunodeficiency virus 1. The assay can be described thus: Binding affinity to HIV1 3B gp41 assessed as effect on N36K574D-C34D632K complex formation at 40 to 100 uM after 30 mins by N-PAGE.
Assay [10] can be described thus: Inhibition of PIE7 binding to HIV1 3B gp41 after 30 mins by ELISA. Set-up: species or system Human immunodeficiency virus 1. For orientation: ELISA stands for enzyme-linked immunosorbent assay.
Assay [11] has as its target C-X-C chemokine receptor type 4 (Homo sapiens) (UniProt P61073). Put plainly: Inhibition of MAb12G5 binding to CXCR4 in human CEM cells at 25 uM by ELISA. The class given is cell-based. Particulars: CCRF-CEM.
Assay [12] relates to Human immunodeficiency virus 1. The assay can be described thus: Binding affinity to IQNI7 pocket of HIV1 3B gp41 at 1 uM after 30 mins by SPR assay. Background: In SPR one partner is held on a chip, and binding of the other changes the refractive index at the surface.
A short description of assay [13]: (§3) Inhibition of HIV1 3B gp41 fusion-active core formation after 30 mins by sandwich ELISA. Further details: species or system Human immunodeficiency virus 1. The essentials:
(§4)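 After 30 min at 37°C, mixtures added to wells coated with anti-6-HB rabbit IgG (10 µg/ml); detected with MAb NC-1, biotin anti-mouse IgG, SA-HRP, TMB at A450. Triplicates; percent inhibition calculated.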

Assay [14] concerns Human immunodeficiency virus 1. The assay is described as §3. The essentials: as §4
In assay [15] the test system is Human immunodeficiency virus 1. The assay can be described thus: Inhibition of preformed HIV1 3B gp41 fusion-active core formation at 40 to 100 uM after 30 mins by N-PAGE. An outline of the steps: as §1
Assay [16] concerns Human immunodeficiency virus 1. Put plainly: Inhibition of preformed HIV1 3B gp41 fusion-active core formation at 40 to 100 uM after 30 mins by sandwich ELISA.
Assay [17] deals with Human immunodeficiency virus 1. The assay can be described thus: Induction of alteration of preformed structural configuration of N36-C34 complex in HIV1 3B gp41 at 10 to 40 uM after 30 mins by spectroscopy. An outline of the steps:
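Preformed-complex CD control: N36 and C34 incubated together 37°C 30 min, then compound or PBS added for a further 30 min at 37°C; final peptides 10 µM each, compound 40 µM, in PBS pH 7.2. Spectra at room temperature, blank-subtracted; helicity from 222 nm ellipticity versus −33,000 deg cm2 dmol−1.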

Assay [18] relates to MT2. The assay can be described thus: Inhibition of HIV1 3B gp41-mediated cell-cell fusion between viral envelope expressing virus-infected human H9 cells to human MT2 cells at 10 uM treated 30 mins before viral infection by fluorescence assay. The class given is cell-based. Conditions: Human immunodeficiency virus 1.
Assay [19] deals with Human immunodeficiency virus 1. Particulars: 3B, 1 uM.
The test system of assay [20] is Human immunodeficiency virus 1. Particulars: 3B, 1 uM. The source holds these as a separate data set.
The subject of assay [21] is Human immunodeficiency virus 1. The assay can be described thus: Binding affinity to IQ pocket of HIV1 3B gp41 at 1 uM after 30 mins by SPR assay.

Sequence of C-X-C chemokine receptor type 4 (Homo sapiens) (P61073 whole entry): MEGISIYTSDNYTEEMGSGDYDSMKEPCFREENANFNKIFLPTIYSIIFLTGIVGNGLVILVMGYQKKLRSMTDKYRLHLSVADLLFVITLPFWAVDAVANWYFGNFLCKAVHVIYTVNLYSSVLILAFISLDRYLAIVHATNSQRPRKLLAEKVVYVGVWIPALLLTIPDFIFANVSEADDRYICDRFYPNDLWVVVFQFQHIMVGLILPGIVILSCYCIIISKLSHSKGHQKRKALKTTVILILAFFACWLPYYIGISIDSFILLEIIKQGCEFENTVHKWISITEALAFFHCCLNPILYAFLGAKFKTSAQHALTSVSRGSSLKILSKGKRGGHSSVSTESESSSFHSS

For the compound `CN1C(=O)[C@@H](c2cc(Cl)c(O)c(Cl)c2)NC(=O)[C@@H]2NC(=O)[C@@H](c3cc(Cl)c(O)c(Cl)c3)NC(=O)[C@H](NC(=O)C(=O)c3cc(Cl)c(O)c(Cl)c3)Cc3c[nH]c4c(cccc34)-c3cc2cc(c3O)Oc2ccc(cc2)C[C@H]1C(=O)N[C@@H](C(=O)O)c1ccc(O)cc1`, in assay [1], the inhibition entry was “Active”.
As to `Cc1cn([C@H]2C[C@H](N=[N+]=[N-])[C@@H](CO)O2)c(=O)[nH]c1=O`, the inhibition result in assay [2] is “inactive”.
Regarding `COc1ccc(S(=O)(=O)O)cc1/N=N/c1c(S(=O)(=O)O)cc2cc(Nc3nc(Nc4ccccc4)nc(Nc4cc(C)c(/N=N/c5cc(S(=O)(=O)O)cc6cc(S(=O)(=O)O)cc(O)c56)cc4OC)n3)ccc2c1O`, the inhibition entry is “Dose-dependent effect” in assay [3]; 80% in assay [4]; 50% in [6]; 18% in assay [11]; “Dose-dependent effect” in [14]. Moreover, the inhibition result in assay [5] and in assay [7] was “Active” in each case. In addition, the result in assay [8] and in assay [12] was Active. Besides, the result in assay [9] and in assay [17] was inactive. The IC50 in [10] was 680 nM; in assay [13], 3.36 µM. For the same compound, the inhibition entry in assay [1], in assay [15], in assay [16] and in assay [18] was “inactive” throughout.
With `N=C(N)NCCC[C@H](NC(=O)[C@H](CS)NC(=O)[C@H](CCCCN)NC(=O)[C@H](CCCNC(=N)N)NC(=O)[C@H](Cc1ccc(O)cc1)NC(=O)[C@H](CS)NC(=O)[C@H](Cc1ccc(O)cc1)NC(=O)CNC(=O)[C@H](CCCCN)NC(=O)[C@H](Cc1ccc(O)cc1)NC(=O)[C@H](CS)NC(=O)[C@H](CCCCN)NC(=O)[C@H](CCCNC(=N)N)NC(=O)[C@H](Cc1ccc(O)cc1)NC(=O)[C@H](CS)NC(=O)[C@H](Cc1c[nH]c2ccccc12)NC(=O)[C@H](CCCNC(=N)N)NC(=O)[C@@H](N)CCCNC(=N)N)C(=O)O` (H-RRWCYRKCYKGYCYRKCR-OH), the inhibition entry in assay [11] was “Active”.
For `c1cc(CN2CCCNCCNCCCNCC2)ccc1CN1CCCNCCNCCCNCC1`, the inhibition entry in assay [19] was “Active”. Moreover, the outcome in [12] was inactive. Also, the inhibition result in assay [20] was “inactive”.
`CC[C@H](C)[C@H](NC(=O)[C@H](CCC(=O)O)NC(=O)[C@H](CC(N)=O)NC(=O)[C@H](CCC(=O)O)NC(=O)[C@@H](NC(=O)[C@H](CCCCN)NC(=O)[C@H](CCCCN)NC(=O)[C@H](CCC(N)=O)NC(=O)[C@H](CCCCN)NC(=O)[C@H](CO)NC(=O)[C@H](CCC(=O)O)NC(=O)[C@@H](NC(=O)[C@H](CCC(=O)O)NC(=O)[C@H](CCC(=O)O)NC(=O)[C@@H](NC(=O)[C@H](CCCCN)NC(=O)[C@H](CC(=O)O)NC(=O)[C@H](CCC(=O)O)NC(=O)[C@@H](NC(=O)[C@H](CCC(N)=O)NC(=O)[C@H](CCCCN)NC(=O)[C@H](CCSC)NC(=O)[C@@H](N)CCCNC(=N)N)[C@@H](C)CC)[C@@H](C)CC)[C@@H](C)CC)[C@@H](C)CC)C(=O)N[C@@H](C)C(=O)N[C@@H](CCCNC(=N)N)C(=O)N[C@H](C(=O)N[C@@H](CCCCN)C(=O)N[C@@H](CCCCN)C(=O)O)[C@@H](C)CC`: the outcome in [21] was inactive.
